From ChEMBL document CHEMBL1125290, “Bis basic substituted diaminobenzobisthiazoles as potential antiarthritic agents” (1992)

What was measured:
Assay type in all cases: functional
[1] = system: Rattus norvegicus; test: Antiinflammatory activity against D-adjuvant arthritis in injected rat paw at the dose of 50 mg/kg by oral administration
[2] = system: Rattus norvegicus; test: Antiinflammatory activity against D-adjuvant arthritis in uninjected rat paw at the dose of 50 mg/kg by oral administration
Procedure, shortened: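 Rat developing adjuvant arthritis screen with oral dosing on a prophylactic protocol. Percent change in body weight versus untreated animals was recorded as a preliminary toxicity sign. Significance was assessed against controls by two-tailed Student's t test, p < 0.05.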

[3] = system: Rattus norvegicus; test: Antiinflammatory activity dosed orally against D-adjuvant arthritis in rat.
[4] = system: Rattus norvegicus; test: Antiinflammatory activity dosed orally against carrageenan induced rat paw edema(CPE)
Procedure, shortened: (§1)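 Male Sprague–Dawley rats (150 ± 10 g), five per group. Compound or vehicle given orally in 0.5% methylcellulose 1 h before subplantar injection of 0.1 mL 1% carrageenan in saline into the right hind paw. Paw volume measured by mercury displacement before dosing and 3 h after carrageenan; the difference is the edema volume. ANOVA with Dunnett's t test.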

[5] = system: Rattus norvegicus; test: Antiinflammatory activity against D-adjuvant arthritis in uninjected rat paw at the dose of 200 mg/kg by oral administration
[6] = system: Rattus norvegicus; test: Antiinflammatory activity against D-adjuvant arthritis in injected rat paw at the dose of 200 mg/kg by oral administration
[7] = organism: Rattus norvegicus; test: Antiinflammatory activity in D-adjuvant induced arthritis in rat measured by the change in body weight; parameters: concentration or dose not given beside the values
[8] = system: Rattus norvegicus; test: Antiinflammatory activity against carrageenan induced rat paw edema (CPE), dosed orally; procedure, shortened: as §1
[9] = system: Rattus norvegicus; test: Antiinflammatory activity against D-adjuvant arthritis in injected rat paw at the dose of 25 mg/kg by oral administration
[10] = system: Rattus norvegicus; test: Antiinflammatory activity against D-adjuvant arthritis in uninjected rat paw at the dose of 25 mg/kg by oral administration
[11] = system: Rattus norvegicus; test: Antiinflammatory activity against D-adjuvant arthritis in uninjected rat paw at the dose of 100 mg/kg by oral administration
[12] = system: Rattus norvegicus; test: Antiinflammatory activity against D-adjuvant arthritis in injected rat paw at the dose of 100 mg/kg by oral administration
[13] = system: Rattus norvegicus; test: Antiinflammatory activity against D-adjuvant arthritis in uninjected rat paw at the dose of 10 mg/kg by oral administration
[14] = system: Rattus norvegicus; test: Antiinflammatory activity against D-adjuvant arthritis in injected rat paw at the dose of 10 mg/kg by oral administration

| Compound | inhibition in vivo at 50 mg/kg [1] | inhibition in vivo at 50 mg/kg [2] | Activity [7] | Inhibition [8] | further results |
| --- | --- | --- | --- | --- | --- |
| CCN(CC)CCC(=O)Nc1nc2cc3nc(NC(=O)CCN(CC)CC)sc3cc2s1 | 29% | 48% |  |  | Body weight change [3]: -5%; Inhibition [4]: 16% |
| Nc1nc2c(Br)c3nc(N)sc3cc2s1 |  |  | 10% | 33% | inhibition in vivo at 200 mg/kg [5]: 37%; inhibition in vivo at 200 mg/kg [6]: 47% |
| CNc1nc2cc3nc(NC)sc3cc2s1.Cl.Cl |  |  | -30% | 24% | inhibition in vivo at 25 mg/kg [9]: 71%; inhibition in vivo at 25 mg/kg [10]: 100% |
| O=C(CN1CCSCC1)Nc1nc2cc3nc(NC(=O)CN4CCSCC4)sc3cc2s1 |  |  | 6% | 7% | inhibition in vivo at 200 mg/kg [5]: 43%; inhibition in vivo at 200 mg/kg [6]: 0% |
| CCC1CCCCN1CC(=O)Nc1nc2cc3nc(NC(=O)CN4CCCCC4CC)sc3cc2s1 (configuration not stated) |  |  | -1% | 12% | inhibition in vivo at 200 mg/kg [5]: 65%; inhibition in vivo at 200 mg/kg [6]: 34% |
| CCN(CC)CC(=O)Nc1nc2c(C(F)(F)F)c3nc(NC(=O)CN(CC)CC)sc3c(Cl)c2s1.Cl.Cl |  |  | -22% | 18% | inhibition in vivo at 25 mg/kg [9]: 57%; inhibition in vivo at 25 mg/kg [10]: 100% |
| CN(CC(=O)Nc1nc2cc3nc(NC(=O)CN(C)C4CCCCC4)sc3cc2s1)C1CCCCC1.Cl.Cl |  |  | -4% | 6% | inhibition in vivo at 100 mg/kg [11]: 27%; inhibition in vivo at 100 mg/kg [12]: 32% |
| N#Cc1c2sc(N)nc2c(Cl)c2nc(N)sc12 |  |  | 3% | 7% | inhibition in vivo at 200 mg/kg [5]: 37%; inhibition in vivo at 200 mg/kg [6]: 47% |
| CCNCC(=O)Nc1nc2cc3nc(NC(=O)CNCC)sc3cc2s1.Cl.Cl |  |  | -28% | 21% | inhibition in vivo at 25 mg/kg [9]: 79%; inhibition in vivo at 25 mg/kg [10]: 100% |
| CCN(CC)CCNc1nc2cc3nc(NCCN(CC)CC)sc3cc2s1 |  |  | 3% | 14% | inhibition in vivo at 100 mg/kg [11]: 0%; inhibition in vivo at 100 mg/kg [12]: 33% |
| CCN(CC)CC(=O)Nc1nc2c(cc(Cl)c3nc(NC(=O)CN(CC)CC)sc32)s1 |  |  | -58% | 35% | inhibition in vivo at 100 mg/kg [11]: 62%; inhibition in vivo at 100 mg/kg [12]: 0% |
| O=P1(N(CCCl)CCCl)NCCCO1 (configuration not stated) [CYCLOPHOSPHAMIDE ANHYDROUS] |  |  |  |  | inhibition in vivo at 25 mg/kg [9]: 86%; inhibition in vivo at 25 mg/kg [10]: 100%; Body weight change [3]: -19%; Inhibition [4]: 18% |
| Nc1nc2cc3nc(N)sc3cc2s1 |  |  | -20% | 60% | inhibition in vivo at 100 mg/kg [11]: 92%; inhibition in vivo at 100 mg/kg [12]: 79% |
| Nc1nc2c(Cl)c3nc(N)sc3c(C(F)(F)F)c2s1 |  |  | 3% | 13% | inhibition in vivo at 200 mg/kg [5]: 12%; inhibition in vivo at 200 mg/kg [6]: 0% |
| O=C(CNc1ccccc1)Nc1nc2cc3nc(NC(=O)CNc4ccccc4)sc3cc2s1 | 0% | 0% | -11% | 0% |  |
| CC1CCCN(CC(=O)Nc2nc3cc4nc(NC(=O)CN5CCCC(C)C5)sc4cc3s2)C1 (configuration not stated) |  |  | 6% | 19% | inhibition in vivo at 200 mg/kg [5]: 63%; inhibition in vivo at 200 mg/kg [6]: 34% |
| CCOC(=O)C1CCCCN1CC(=O)Nc1nc2cc3nc(NC(=O)CN4CCCCC4C(=O)OCC)sc3cc2s1 (configuration not stated) | 6% | 0% | -16% | 20% |  |
| Nc1nc2cc3sc(N)nc3cc2s1 |  |  | -30% | 4% | inhibition in vivo at 10 mg/kg [13]: 100%; inhibition in vivo at 10 mg/kg [14]: 88% |
| O=C(CN1CCN(CCO)CC1)Nc1nc2cc3nc(NC(=O)CN4CCN(CCO)CC4)sc3cc2s1 | 16% | 72% | 0% | 24% |  |
| CCN(CC)CC(=O)Nc1nc2cc3nc(N)sc3cc2s1 | 34% | 61% | -20% | 13% |  |
| CCN(CC)CC(=O)Nc1nc2c(Cl)c3nc(NC(=O)CN(CC)CC)sc3c(-c3ccccc3)c2s1 | 13% | 7% | -6% | 35% |  |
| CC(C)N(CC(=O)Nc1nc2cc3nc(NC(=O)CN(C(C)C)C(C)C)sc3cc2s1)C(C)C | 0% | 0% | -5% | 0% |  |

| Compound | inhibition in vivo at 50 mg/kg [1] | inhibition in vivo at 50 mg/kg [2] | Activity [7] | Inhibition [8] | further results |
| --- | --- | --- | --- | --- | --- |
| CCN(CC)CC(=O)Nc1nc2cc3nc(NC(=O)CCl)sc3cc2s1 | 38% | 0% |  |  | Body weight change [3]: -16%; Inhibition [4]: 25% |
| CCOC(=O)N1CCN(CC(=O)Nc2nc3cc4nc(NC(=O)CN5CCN(C(=O)OCC)CC5)sc4cc3s2)CC1.Cl.Cl | 26% | 60% | -17% | 17% |  |
| O=C(CN1CCNCC1)Nc1nc2cc3nc(NC(=O)CN4CCNCC4)sc3cc2s1 | 31% | 27% | -9% | 19% |  |
| CN1CCN(CC(=O)Nc2nc3cc4nc(NC(=O)CN5CCN(C)CC5)sc4cc3s2)CC1 | 0% | 0% | -25% | 28% |  |
| CCOC(=O)CN1CCN(CC(=O)Nc2nc3cc4nc(NC(=O)CN5CCN(CC(=O)OCC)CC5)sc4cc3s2)CC1 | 0% | 0% | -11% | 14% |  |
| Cl.Cl.O=C(CN1CCCCC1)Nc1nc2cc3nc(NC(=O)CN4CCCCC4)sc3cc2s1 |  |  | -6% | 0.8% | inhibition in vivo at 200 mg/kg [5]: 79%; inhibition in vivo at 200 mg/kg [6]: 56% |
| O=C(CN1CCCC1)Nc1nc2cc3nc(NC(=O)CN4CCCC4)sc3cc2s1 | 18% | 21% | -21% | 17% |  |
| COc1cc2nc(N)sc2c2nc(N)sc12 | 34% | 35% | -29% | 43% |  |
| CCN(CC)CC(=O)Nc1nc2c(Cl)c3nc(NC(=O)CN(CC)CC)sc3c(C#N)c2s1.Cl.Cl | 80% | 100% | -35% | 19% |  |
| CCOC(=O)c1c2sc(NC(=O)CN(CC)CC)nc2c(Cl)c2nc(NC(=O)CN(CC)CC)sc12 | 0% | 0% | -16% | 5% |  |
| CCN(CC)CC(=O)Nc1nc2cc3nc(NC(=O)CN(CC)CC)sc3c(C)c2s1.Cl.Cl | 59% | 100% | -37% | 8% |  |
| CCOCCN(CCOCC)CC(=O)Nc1nc2cc3nc(NC(=O)CN(CCOCC)CCOCC)sc3cc2s1 | 16% | 21% | 0% | 0% |  |
| O=C(O)CNc1nc2cc3nc(NCC(=O)O)sc3cc2s1 |  |  | -25% | 2% | inhibition in vivo at 200 mg/kg [5]: 2%; inhibition in vivo at 200 mg/kg [6]: 0% |
| O=C(CN1CCN(CC(F)(F)F)CC1)Nc1nc2cc3nc(NC(=O)CN4CCN(CC(F)(F)F)CC4)sc3cc2s1 | 0% | 10% | -13% | 25% |  |
| CCN(CC)CC(=O)Nc1nc2cc3nc(NC(=O)CN(CC)CC)sc3c(Br)c2s1 | 80% | 100% | -45% | 0% |  |
| CCN(CC)CC(=O)N(C)c1nc2cc3nc(N(C)C(=O)CN(CC)CC)sc3cc2s1.Cl.Cl | 0% | 16% | -16% | 16% |  |
| CN(CC(=O)Nc1nc2cc3nc(NC(=O)CN(C)C4CCCCCCC4)sc3cc2s1)C1CCCCCCC1 | 22% | 29% | -3% | 0% |  |
| CC1CN(CC(=O)Nc2nc3cc4nc(NC(=O)CN5CC(C)NCC5C)sc4cc3s2)C(C)CN1.Cl.Cl.Cl.Cl (configuration not stated) | 0% | 0% | -6% | 0% |  |
| O=C(CN1CCCCC1CC1CCCCC1)Nc1nc2cc3nc(NC(=O)CN4CCCCC4CC4CCCCC4)sc3cc2s1 (configuration not stated) | 0% | 0% | 1% | 0% |  |
| CCN(CC)CC(=O)Nc1nc2cc3nc(NC(=O)CN(CC)CC)sc3c(Cl)c2s1 | 94% | 100% | -46% | 8% |  |
| CCN(CC)CC(=O)N(CC)c1nc2cc3nc(N(CC)C(=O)CN(CC)CC)sc3cc2s1 | 14% | 0% | -4% | 18% |  |
